Here are results for twelve compounds from ChEMBL document CHEMBL3779813, “Design, synthesis, topoisomerase I & II inhibitory activity, antiproliferative activity, and structure-activity relationship study of pyrazoline derivatives: An ATP-competitive human topoisomerase IIα catalytic inhibitor” (Bioorg Med Chem, 2016).

pIC50: −log10 of the molar value. Structures can show the parent of a compound that is named as a salt. The source made the active and inactive calls. No cut-off for these calls is given here.

The nature of experiment [1]: Antiproliferative activity against human HCT15 cells after 72 hrs by CCK8 assay. The format is functional, cell-based. The following applies: HCT-15, 72 h. The essentials: (§1)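 Cells grown in RPMI 1640 with 10% FBS and 1% penicillin, 37 °C, 5% CO2. Seeded at 10^4 cells/well, 24 h at 37 °C, then compound for 72 h. CCK-8 (mitochondrial dehydrogenase) added, 4 h at 37 °C, absorbance read at 450 nm; IC50 derived. Compound stocks 20 mM in DMSO.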

For experiment [2], the system named is HCT-15. Put plainly: Inhibition of human recombinant topoisomerase mediated DNA relaxation in human HCT15 nuclear lysate at 50 uM preincubated for 24 hrs followed by addition of pBR322 plasmid measured after 30 mins by ethidium bromide staining based agarose gel electrophoresis. The gist of the method: (§2)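 HCT15 cells treated 24 h with compound, harvested, nuclear lysates prepared and protein measured by Bradford. 100 µg nuclear protein plus 100 ng pBR322 in buffer with Tris-Cl pH 7.5, MgCl2, ATP, EDTA, DTT, KCl, BSA, 30 min at 37 °C. Analyzed on 0.9% agarose with ethidium bromide; lysate-free plasmid control.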

In another experiment the test system is T47D. Briefly: Antiproliferative activity against human T47D cells after 72 hrs by CCK8 assay. It counts as functional, cell-based. The gist of the method:
as §1

The target of experiment [3] is DNA topoisomerase 2-alpha (Homo sapiens) (UniProt P11388). Put plainly: Inhibition of human recombinant topoisomerase 2alpha using supercoiled pUC18 as substrate assessed as hydrolysis of ATP preincubated for 30 mins followed by ATP addition measured after 30 mins by malachite green phosphate based ELISA microplate reader analysis.
DNA topoisomerase 2-alpha (Homo sapiens), sequence (P11388 whole entry): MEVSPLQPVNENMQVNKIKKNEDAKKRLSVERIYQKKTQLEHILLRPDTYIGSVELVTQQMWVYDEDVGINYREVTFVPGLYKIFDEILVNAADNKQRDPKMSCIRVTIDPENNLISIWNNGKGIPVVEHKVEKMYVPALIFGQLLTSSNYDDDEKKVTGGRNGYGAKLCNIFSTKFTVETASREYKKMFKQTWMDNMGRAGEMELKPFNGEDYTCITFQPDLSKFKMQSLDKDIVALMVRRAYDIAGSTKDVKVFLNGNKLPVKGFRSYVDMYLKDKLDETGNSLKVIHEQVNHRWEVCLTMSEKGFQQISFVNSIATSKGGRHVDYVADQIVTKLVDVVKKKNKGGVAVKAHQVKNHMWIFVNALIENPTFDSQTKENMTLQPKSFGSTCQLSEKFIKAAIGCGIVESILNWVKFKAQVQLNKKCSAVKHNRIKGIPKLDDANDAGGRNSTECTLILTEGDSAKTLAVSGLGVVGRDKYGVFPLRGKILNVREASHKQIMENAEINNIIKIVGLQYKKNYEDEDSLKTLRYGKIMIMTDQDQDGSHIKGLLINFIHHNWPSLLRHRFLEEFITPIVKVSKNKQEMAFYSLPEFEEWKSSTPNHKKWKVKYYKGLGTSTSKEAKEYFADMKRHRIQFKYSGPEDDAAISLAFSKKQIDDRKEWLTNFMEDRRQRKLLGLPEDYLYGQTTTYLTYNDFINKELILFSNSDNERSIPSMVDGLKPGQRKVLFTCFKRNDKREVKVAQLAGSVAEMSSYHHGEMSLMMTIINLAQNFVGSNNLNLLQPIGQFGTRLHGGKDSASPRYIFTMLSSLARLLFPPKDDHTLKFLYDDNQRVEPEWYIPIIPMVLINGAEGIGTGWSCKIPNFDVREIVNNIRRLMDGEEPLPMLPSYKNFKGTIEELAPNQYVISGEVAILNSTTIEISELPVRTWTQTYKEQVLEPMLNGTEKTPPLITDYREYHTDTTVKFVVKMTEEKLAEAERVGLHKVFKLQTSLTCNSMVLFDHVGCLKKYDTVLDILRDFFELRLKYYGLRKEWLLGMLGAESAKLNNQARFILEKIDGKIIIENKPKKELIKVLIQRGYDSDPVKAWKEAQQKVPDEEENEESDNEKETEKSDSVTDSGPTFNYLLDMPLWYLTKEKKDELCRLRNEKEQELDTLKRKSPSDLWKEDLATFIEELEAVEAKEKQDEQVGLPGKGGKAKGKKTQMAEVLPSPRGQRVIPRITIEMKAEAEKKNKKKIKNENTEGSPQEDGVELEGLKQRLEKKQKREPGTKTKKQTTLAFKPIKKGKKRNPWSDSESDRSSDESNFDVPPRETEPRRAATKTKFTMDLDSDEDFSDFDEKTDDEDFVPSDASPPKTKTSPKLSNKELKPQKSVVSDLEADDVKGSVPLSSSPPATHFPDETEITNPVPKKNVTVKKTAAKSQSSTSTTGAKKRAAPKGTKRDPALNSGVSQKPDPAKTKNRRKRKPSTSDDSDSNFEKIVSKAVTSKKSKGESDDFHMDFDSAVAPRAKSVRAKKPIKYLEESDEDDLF
The nature of experiment [4]: Antiproliferative activity against human BT474 cells after 72 hrs by CCK8 assay. It counts as functional, cell-based. The following applies: BT-474, 72 h. The gist of the method: as §1
Experiment [5] concerns the target DNA topoisomerase 2-alpha (Homo sapiens) (UniProt P11388). The following applies: 100 uM.
The target is the same in experiment [6]. Put plainly: Inhibition of human recombinant topoisomerase 2alpha assessed as relaxation of supercoiled plasmid DNA pBR322 at 100 uM after 30 mins by ethidium bromide staining based agarose gel electrophoresis. The gist of the method:
(§3)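 Human topo IIα (1 unit) and 100 ng supercoiled pBR322 incubated 30 min at 37 °C in 10 mM Tris-HCl pH 7.9, 50 mM NaCl, 5 mM MgCl2, 1 mM EDTA, 1 mM ATP, 15 µg/mL BSA. Stopped with 7 mM EDTA; 0.8% agarose in TAE, ethidium bromide stain, UV quantitation as % relaxation inhibition.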

Experiment [7] shares this target. Put plainly: Inhibition of human recombinant topoisomerase 2alpha assessed as relaxation of supercoiled plasmid DNA pBR322 at 20 uM after 30 mins by ethidium bromide staining based agarose gel electrophoresis. The essentials: as §3
Experiment [8] deals with T1, DNA topoisomerase 1 (Homo sapiens) (UniProt P11387).
T1 sequence (whole entry): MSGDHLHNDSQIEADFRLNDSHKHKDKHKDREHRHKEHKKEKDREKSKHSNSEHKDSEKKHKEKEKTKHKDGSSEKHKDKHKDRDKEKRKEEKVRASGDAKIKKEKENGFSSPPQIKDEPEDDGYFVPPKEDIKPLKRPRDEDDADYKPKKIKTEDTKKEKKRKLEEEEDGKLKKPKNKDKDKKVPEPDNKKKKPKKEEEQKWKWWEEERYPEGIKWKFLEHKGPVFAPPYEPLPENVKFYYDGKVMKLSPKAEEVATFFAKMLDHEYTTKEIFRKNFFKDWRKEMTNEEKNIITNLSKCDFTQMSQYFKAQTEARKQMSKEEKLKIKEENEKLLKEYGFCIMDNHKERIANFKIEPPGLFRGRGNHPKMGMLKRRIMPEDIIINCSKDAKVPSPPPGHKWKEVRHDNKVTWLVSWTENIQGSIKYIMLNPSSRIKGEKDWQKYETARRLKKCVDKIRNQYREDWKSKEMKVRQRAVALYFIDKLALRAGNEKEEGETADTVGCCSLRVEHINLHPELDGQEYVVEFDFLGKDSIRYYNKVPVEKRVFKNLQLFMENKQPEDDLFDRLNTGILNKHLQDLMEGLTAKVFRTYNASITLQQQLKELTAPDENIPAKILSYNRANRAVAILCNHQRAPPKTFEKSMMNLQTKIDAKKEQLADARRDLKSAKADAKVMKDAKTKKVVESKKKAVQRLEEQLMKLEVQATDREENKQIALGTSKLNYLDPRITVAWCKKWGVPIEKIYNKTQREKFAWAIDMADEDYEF
Put plainly: Inhibition of human recombinant topoisomerase 1 assessed as relaxation of supercoiled plasmid DNA pBR322 at 100 uM after 30 mins by ethidium bromide staining based agarose gel electrophoresis. The essentials: (§4)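 Recombinant human topo I (1 unit) with 100 ng supercoiled pBR322, 30 min at 37 °C in 10 mM Tris-HCl pH 7.9, 150 mM NaCl, 0.1% BSA, 1 mM spermidine, 5% glycerol. Stopped with sarcosyl buffer; 0.8% agarose, 60 V 1 h in TAE, ethidium bromide stain 30 min, UV densitometry of relaxation as % inhibition.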

For experiment [9], the target named is T1, DNA topoisomerase 1 (Homo sapiens). Briefly: Inhibition of human recombinant topoisomerase 1 assessed as relaxation of supercoiled plasmid DNA pBR322 at 20 uM after 30 mins by ethidium bromide staining based agarose gel electrophoresis. The gist of the method: as §4
Experiment [10] relates to HCT-15. Put plainly: Inhibition of human recombinant topoisomerase mediated DNA relaxation in human HCT15 nuclear lysate at 100 uM preincubated for 24 hrs followed by addition of pBR322 plasmid measured after 30 mins by ethidium bromide staining based agarose gel electrophoresis. The essentials: as §2
Experiment [11] deals with DNA topoisomerase 2-alpha (Homo sapiens) (UniProt P11388). Briefly: Competitive inhibition of human recombinant topoisomerase 2alpha at 5 to 250 uM using supercoiled plasmid pBR322 as substrate after 30 mins by ethidium bromide staining based agarose gel electrophoresis in presence of ATP.
Experiment [12] shares this target. Put plainly: Activity at human recombinant topoisomerase 2alpha using supercoiled plasmid pBR322 as substrate assessed as stabilization of enzyme-DNA cleavage upto 300 uM after 20 mins by ethidium bromide staining based agarose gel electrophoresis. The essentials:
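Cleavage complex: 125 ng supercoiled pBR322 preincubated 10 min with 3 units human topo IIα, then compound added, 20 min at 37 °C in 10 µL. Stopped with SDS, proteinase K digestion 30 min at 45 °C, heated 2 min at 70 °C. Run on 0.8% agarose with 0.5 µg/mL ethidium bromide in TAE; linear DNA band quantified by UV imaging.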

On to `COc1cc([C@@H]2c3cc4c(cc3[C@@H](O[C@@H]3O[C@@H]5CO[C@@H](C)O[C@H]5[C@H](O)[C@H]3O)[C@H]3COC(=O)[C@H]23)OCO4)cc(OC)c1O` [ETOPOSIDE], for which the negative logarithm of the IC50 (pIC50) was 5.16 in experiment [1], 5.19 in the experiment with T47D and 5.18 in experiment [4]. The inhibition was 36% in the experiment on HCT-15 [2], “Dose-dependent effect” in [3] and 95.9% in experiment [6]. Also, the inhibition result in experiment [5] was “inactive”.

As to `COc1ccccc1C1=NN(C(=O)c2ccncc2)C(c2ccc([N+](=O)[O-])cc2)C1` (configuration not stated), the inhibition came out at 0% in experiment [7], 0% in experiment [8] and 92.8% in experiment [6]. Also, the values for the pIC50 (in [1]; in the experiment on T47D; in [4]) were 5.59, less than 4.30 and 5.14, respectively.

As to `COc1ccc(C2CC(c3ccccc3)=NN2C(=O)c2nc3ccccc3s2)cc1` (configuration not stated), the results for the inhibition in experiment [7], in experiment [8] and in [6] were 0%, 0% and 91.2%, respectively. The pIC50 in experiment [1] was 5.72; in the experiment with T47D, less than 4.30; in experiment [4] it was 5.20.

Regarding `COc1ccc(C2CC(c3ccccc3)=NN2C(=O)c2ccco2)cc1` (configuration not stated), the inhibition in experiment [7] amounted to 0%; in [8] it was 0%; in experiment [6], 91.6%. Further, the pIC50 in [1] was 5.41; in the experiment with T47D, 4.56; in experiment [4], less than 4.30.

For the compound `O=C(c1ccncc1)N1N=C(c2ccc(Cl)cc2)CC1c1ccco1` (configuration not stated), the inhibition is 0% in [7], 0% in experiment [8] and 76% in experiment [6]. Besides, the pIC50 in experiment [1] is 5.51; in the experiment with T47D, 5.10; in experiment [4], 5.19.

As to `COc1cccc2c1C(=O)c1c(O)c3c(c(O)c1C2=O)C[C@@](O)(C(=O)CO)C[C@@H]3O[C@H]1C[C@H](N)[C@H](O)[C@H](C)O1` [DOXORUBICIN HYDROCHLORIDE], the pIC50 in experiment [1] is 4.64; in experiment [4] it was 5.49.

Turning to `COc1ccc(C2CC(c3ccccc3)=NN2C(=O)c2ccncc2)cc1` (configuration not stated), the inhibition in experiment [7] worked out at 0%; in experiment [8] it was 0%; in experiment [6] it was 92.5%. The pIC50 was 4.98 in experiment [1], less than 4.30 with T47D and less than 4.30 in experiment [4].

As to `O=C(c1ccco1)N1N=C(c2ccc(Cl)cc2)CC1c1ccco1` (configuration not stated), the inhibition was found to be 1.3% in [7], 4% in experiment [9], 96.8% in [8] and 93.1% in experiment [6]. For the same compound, the pIC50 (in experiment [1]; in the experiment on T47D; in experiment [4]) was less than 4.30 each time.

Turning to `CC[C@@]1(O)C(=O)OCc2c1cc1n(c2=O)Cc2cc3ccccc3nc2-1` [CAMPTOTHECIN], the values for the negative logarithm of the IC50 (pIC50) (in experiment [1]; with T47D; in experiment [4]) were 5.15, 5.39 and 5.15, respectively.

In the case of `COc1ccccc1C1=NN(C(=O)c2ccc([N+](=O)[O-])o2)C(c2ccc([N+](=O)[O-])cc2)C1` (configuration not stated), the results for the inhibition in experiment [7], in experiment [8] and in [6] were 2.9%, 0% and 92.6%, respectively. Further, the pIC50 (in [1]; in the experiment on T47D; in experiment [4]) was less than 4.30 throughout.

With `COc1ccc(C2CC(c3ccc(Cl)cc3)=NN2C(=O)c2nc3ccccc3s2)cc1` (configuration not stated), the inhibition in [7] was 0%; in the experiment with HCT-15 [2], 78%; in the experiment with HCT-15 [10], 85.4%; in [3], “Dose-dependent effect”; in experiment [8], 0%; in experiment [6] it was 89.7%. Further, the pIC50 in experiment [1] is 5.39; in the experiment on T47D, 5.18; in [4], 5.14. In addition, the inhibition entry in experiment [11] is “Active”. Besides, the outcome in [12] was inactive.

With `COc1ccc(C2=NN(C(=O)c3ccco3)C(c3ccco3)C2)cc1` (configuration not stated), the values for the inhibition in [7], in experiment [8] and in experiment [6] were 0%, 0% and 94.1%, respectively. Moreover, the pIC50 was 5.37 in experiment [1], 5.12 in the experiment on T47D and less than 4.30 in experiment [4].
